Reference: ChEMBL document CHEMBL4715825, “Synthesis and biological evaluations of marine oxohexadecenoic acids: PPARα/γ dual agonism and anti-diabetic target gene effects” (Eur J Med Chem, 2018)
Active and inactive are the calls of the source. The calls are words filed in the database; no cut-off is given here.

How the values were obtained:
[1] = Cytotoxicity against African green monkey COS-1 cells assessed as cell viability at EC50 concentration for PPAR activation assay by XTT assay; assay type: cell-based; settings: chlorocebus aethiops, read-out: Activity
How it was run: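 Run on COS-1 cells treated in parallel with the Gal4-LBD PPAR reporter assays. Metabolic NAD(P)H flux was measured by kit XTT assay per the maker's protocol. Absorbance was read at 450/690 nm.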

[2] = Cytotoxicity against African green monkey COS-1 cells assessed as cell viability at EC50 concentration for PPAR activation assay by LDH assay; assay type: cell-based; settings: chlorocebus aethiops, read-out: Activity
How it was run: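 Assayed in the same COS-1 cultures as the Gal4-LBD PPAR reporter assays. Lactate dehydrogenase released into the medium was measured with a commercial kit per the maker's protocol. Absorbance was read at 492/750 nm.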

[3] = target: T1, Peroxisome proliferator-activated receptor alpha (Homo sapiens) (UniProt Q07869); assay: Agonist activity at human PPARalpha in 8 day differentiated human SGBS cells assessed as increase in FABP4 gene expression at 25 uM incubated for 24 hrs by SYBR-green based qPCR analysis; assay type: cell-based
T1 sequence (whole entry): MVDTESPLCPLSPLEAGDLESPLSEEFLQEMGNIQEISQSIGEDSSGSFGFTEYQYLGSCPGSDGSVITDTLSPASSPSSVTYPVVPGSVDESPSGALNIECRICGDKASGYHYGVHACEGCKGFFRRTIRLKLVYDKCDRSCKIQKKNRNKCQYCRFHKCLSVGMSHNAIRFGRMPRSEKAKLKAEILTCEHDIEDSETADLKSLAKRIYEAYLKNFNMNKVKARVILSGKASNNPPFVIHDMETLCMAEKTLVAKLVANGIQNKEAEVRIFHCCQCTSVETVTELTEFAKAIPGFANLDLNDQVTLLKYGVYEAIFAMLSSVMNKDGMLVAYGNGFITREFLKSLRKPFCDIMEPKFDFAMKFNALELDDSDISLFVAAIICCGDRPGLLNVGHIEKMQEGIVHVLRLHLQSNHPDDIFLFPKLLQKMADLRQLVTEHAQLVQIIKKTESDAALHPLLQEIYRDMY
How it was run: (§1)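 SGBS preadipocytes were seeded at passage P6-P8 and grown to confluence. They were differentiated for 4 days in Quickdiff (3FC plus dexamethasone, IBMX and rosiglitazone), then kept in 3FC with medium renewed every fourth day. On day 8, cells were stimulated for 24 h in 3FC with compound:BSA or rosiglitazone. SYBR-green qPCR used gene-specific primers. Data are mean ± SEM of three biological replicates in duplicate.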

[4] = system: SGBS; assay: Induction of adipogenesis in 8 day differentiated human SGBS cells assessed as increase in CEBPA mRNA expression at 25 uM measured upto 12 days by qRT-PCR analysis; assay type: functional, cell-based; settings: time day <=12
How it was run: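 SGBS cells were grown to confluence (day 0). Quickdiff medium was supplemented with compound or rosiglitazone for 4 days, followed by 3FC medium. DMSO or DMSO:BSA served as control. RNA was harvested on days 0, 4, 8 and 12, and expression was measured by SYBR-green qPCR. Data are mean ± SEM of at least three biological replicates in duplicate.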

[5] = target: T2, Peroxisome proliferator-activated receptor gamma (Homo sapiens) (UniProt P37231); assay: Agonist activity at human PPARgamma in 8 day differentiated human SGBS cells assessed as decrease in IL-1 beta gene expression at 25 uM incubated for 24 hrs by SYBR-green based qPCR analysis; assay type: cell-based; settings: filed as agonist
T2 sequence (whole entry): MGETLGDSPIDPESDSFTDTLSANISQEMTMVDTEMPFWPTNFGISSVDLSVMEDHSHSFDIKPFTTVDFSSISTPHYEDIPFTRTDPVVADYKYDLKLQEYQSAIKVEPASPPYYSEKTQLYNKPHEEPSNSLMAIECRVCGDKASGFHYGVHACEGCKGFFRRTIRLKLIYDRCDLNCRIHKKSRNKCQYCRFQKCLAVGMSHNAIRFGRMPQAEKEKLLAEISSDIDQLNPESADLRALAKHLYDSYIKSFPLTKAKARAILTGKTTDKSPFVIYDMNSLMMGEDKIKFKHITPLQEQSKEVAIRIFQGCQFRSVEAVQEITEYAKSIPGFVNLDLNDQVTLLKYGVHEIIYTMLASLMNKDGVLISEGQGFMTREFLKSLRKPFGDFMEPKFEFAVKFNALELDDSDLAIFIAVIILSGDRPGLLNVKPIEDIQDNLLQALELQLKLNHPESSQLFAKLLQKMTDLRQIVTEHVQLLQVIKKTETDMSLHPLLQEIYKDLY

[6] = system: SGBS; assay: Effect on diabetic complication pathway in 8 day differentiated human SGBS cells assessed as downregulation of TNF signalling genes at 25 uM incubated for 8 days by Illumina sequencing method; assay type: functional, cell-based
How it was run: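 SGBS cells were differentiated 4 days in Quickdiff supplemented with compound:BSA or rosiglitazone, then 4 days in 3FC. Total RNA was extracted, and strand-specific TruSeq libraries were sequenced on NextSeq 500 (2×75 bp paired-end). Reads were aligned to hg19 with Tophat/Bowtie and counted as RPKM by Cufflinks. Values are log2 fold over day 0 cells, grouped into KEGG gene sets (n = 2-4).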

[7] = system: SGBS; assay: Induction of adipogenesis in 8 day differentiated human SGBS cells assessed as increase in adipocyte-like multilocular morphology cells at 25 uM measured upto 12 days by oil-O-red staining based inverted microscopic analysis; assay type: functional, cell-based; settings: time day <=12
How it was run: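 SGBS cells were differentiated in Quickdiff for 4 days, supplemented with 25 µM oxo-fatty acid or 2 µM rosiglitazone, then in 3FC to day 8. Controls were DMSO (0.025%) or BSA (4.2 µM). Cells were fixed in 4% paraformaldehyde for 15 min and stained 15 min with Oil Red O for neutral lipids. They were imaged by inverted microscope at 10× and 40×. Three biological replicates were run in duplicate.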

[8] = target: T2, Peroxisome proliferator-activated receptor gamma (Homo sapiens); assay: Agonist activity at human PPARgamma in 8 day differentiated human SGBS cells assessed as decrease in TNF gene expression at 25 uM incubated for 24 hrs by SYBR-green based qPCR analysis; assay type: cell-based; settings: filed as agonist
[9] = target: T2, Peroxisome proliferator-activated receptor gamma (Homo sapiens); assay: Agonist activity at human PPARgamma in 8 day differentiated human SGBS cells assessed as increase in IRS1 gene expression at 25 uM incubated for 24 hrs by SYBR-green based qPCR analysis; assay type: cell-based; settings: filed as agonist
[10] = target: T1, Peroxisome proliferator-activated receptor alpha (Homo sapiens); assay: Agonist activity at human PPARalpha in 8 day differentiated human SGBS cells assessed as increase in ADIPOQ gene expression at 25 uM incubated for 24 hrs by SYBR-green based qPCR analysis; assay type: cell-based; how it was run: as §1

Row | Activity [3] | Activity [5] | Activity [8] | Activity [9] | Activity [10] | SMILES | viability [1] [%] | viability [2] [%] | Activity [4] | Activity [6] | Activity [7]
1 | inactive | Active | Active | Active | inactive | CCCCCCCC(=O)/C=C/CCCCCC(=O)O | > 90 | > 95 | Active | Active | Active
2 | inactive | Active | Active | Active | inactive | CCCCC/C=C/C(=O)CCCCCCCC(=O)O | > 90 | > 95 | Active | Active | Active
